From PubChem BioAssay come the findings set out here.

Molecules are shown by their SMILES. Calls of active or inactive are those of the source.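 Rule for the calls: active = growth inhibition above a set limit, 3 SD over mean compound inhibition, in both replicates (cut at about 43% in these data); inconclusive = above the limit in only one replicate; inactive = at or below the limit in both replicates.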

The nature of the test: S. cerevisiae growth inhibition in restrictive medium, OD615, pilot screen, restrictive growth control, yeast lifespan reduction project (AID 706).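 Note: modified DeaD lifespan yeast strain shifted to restrictive glucose medium.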 The note with it: OD615, 48 h, at 10 µM, stronger effect = higher value. The essentials: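 material = engineered S. cerevisiae DeaD strain | buffer or medium = glucose-based CSMM-D restrictive medium | dosing = one concentration, 10 µM final, 0.25% DMSO | schedule = 4 h pre-growth plus 48 h compound exposure, 30 °C | detection = OD615 absorbance reading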
As for `COCCCN1C(=O)C(O)=C(C(=O)c2ccc(C)o2)C1c1cccc(Br)c1` (stereo not drawn), the growth inhibition is -3.15% (inactive). As for `CCOc1ccc(OCC)c(S(=O)(=O)NCCCN2CCOCC2)c1`, the figure is -12.2% (inactive); as for `CC1CCc2nn(CC(=O)NCCCN3CCCC3=O)cc2C1` (stereo not drawn), -22.7% (inactive); as for `Clc1ccc(Cc2nnc(-c3ccccc3Br)o2)cc1`, -0.37% (inactive). For `Cc1cc(C)c(C)c(OCC(=O)NCCN(C)C)c1` the value was -3.56% (inactive); for `COC(=O)CCS(=O)(=O)c1cc(Cl)ccc1Cl`, 7.17% (inactive). As for `Cn1cccc1Cc1nnc(SCC(=O)N2CCCC2)n1CCc1ccccc1`, the figure is 16.7% (inactive).

In the case of `CC1NC(=O)NC1CCCCC(=O)O` (stereo not drawn), the growth inhibition was 2.25% (inactive).

`CCOC(=O)c1cc(-c2ccc(F)cc2)n(CC(=O)Nc2nccs2)c1C`: the growth inhibition is 1.7% (inactive). Regarding `Cn1c(SCC(=O)Nc2ccccc2F)nnc1-c1cccnc1`, the growth inhibition is -5.78% (inactive). For `CCn1cc(C(=O)Nc2ccc3c(c2)OCCO3)c2cc(OC)c(OC)cc2c1=O` the value was 2.6% (inactive). In the case of `O=C1c2ccccc2C(=O)N1CCCc1nc(-c2ccc(Cl)cc2)no1`, the growth inhibition is -5.26% (inactive). As for `CN1C(=O)c2cccc(NC(=O)Cc3ccccc3)c2C1=O`, the figure is 15.6% (inactive); as for `CCc1c(C(C)O)oc2ccc3c(C)cc(=O)oc3c12` (stereo not drawn), 2.23% (inactive).

As for `O=C(NCCc1ccccc1)c1ccncc1`, the growth inhibition is 4.46% (inactive).

Regarding `Cc1onc(-c2ccccc2Cl)c1C(=O)N(C)C1CCCCC1`, the growth inhibition is -9.2% (inactive). As for `CCN(CC(=O)NCc1ccc(F)cc1)C(=O)C1CCN(C(=O)Nc2ccccc2)CC1`, the figure is -6.36% (inactive); as for `CCCCCn1c(=N)n(CC(O)COc2ccccc2OC)c2ccccc21` (stereo not drawn), 4.88% (inactive); as for `N#CC1=C(N)Oc2c(sc3ccccc23)C1c1ccco1` (stereo not drawn), -4.08% (inactive). As for `COc1ccccc1N1CCN(Cc2cc(Br)c(O)c3ncccc23)CC1`, the figure is 98.6% (active).

As for `CC(=O)Nc1ccc(S(=O)(=O)N2CCN(c3nc(NC4CCCC4)c4ccccc4n3)CC2)cc1`, the growth inhibition is -1.39% (inactive). For `COc1cc(NC(=O)c2c(-c3ccccc3Cl)noc2C)c2ncccc2c1` the value was -18.1% (inactive); for `O=C(O)CCc1ccc(-c2cccs2)n1NC(=O)c1ccc(Cl)cc1`, -14.6% (inactive).
